Results published in ChEMBL document CHEMBL5338796, “Discovery of a Selective and Orally Bioavailable FGFR2 Degrader for Treating Gastric Cancer” (J Med Chem, 2023).
Calls of active or inactive are those of the source. The rule behind the calls is not given here.

What was measured:
[1] = target: T1, Fibroblast growth factor receptor (Homo sapiens) (UniProt P22607+P11362+P22455+P21802); assay: Induction of FGFR degradation in human KATO III stomach cancer cell line assessed as reduction in FGFR phosphorylation at A-loop Tyr656/657 residue at 25 nM measured for 6 hrs; type: cell-based
T1 sequence (P11362 whole entry, looked up): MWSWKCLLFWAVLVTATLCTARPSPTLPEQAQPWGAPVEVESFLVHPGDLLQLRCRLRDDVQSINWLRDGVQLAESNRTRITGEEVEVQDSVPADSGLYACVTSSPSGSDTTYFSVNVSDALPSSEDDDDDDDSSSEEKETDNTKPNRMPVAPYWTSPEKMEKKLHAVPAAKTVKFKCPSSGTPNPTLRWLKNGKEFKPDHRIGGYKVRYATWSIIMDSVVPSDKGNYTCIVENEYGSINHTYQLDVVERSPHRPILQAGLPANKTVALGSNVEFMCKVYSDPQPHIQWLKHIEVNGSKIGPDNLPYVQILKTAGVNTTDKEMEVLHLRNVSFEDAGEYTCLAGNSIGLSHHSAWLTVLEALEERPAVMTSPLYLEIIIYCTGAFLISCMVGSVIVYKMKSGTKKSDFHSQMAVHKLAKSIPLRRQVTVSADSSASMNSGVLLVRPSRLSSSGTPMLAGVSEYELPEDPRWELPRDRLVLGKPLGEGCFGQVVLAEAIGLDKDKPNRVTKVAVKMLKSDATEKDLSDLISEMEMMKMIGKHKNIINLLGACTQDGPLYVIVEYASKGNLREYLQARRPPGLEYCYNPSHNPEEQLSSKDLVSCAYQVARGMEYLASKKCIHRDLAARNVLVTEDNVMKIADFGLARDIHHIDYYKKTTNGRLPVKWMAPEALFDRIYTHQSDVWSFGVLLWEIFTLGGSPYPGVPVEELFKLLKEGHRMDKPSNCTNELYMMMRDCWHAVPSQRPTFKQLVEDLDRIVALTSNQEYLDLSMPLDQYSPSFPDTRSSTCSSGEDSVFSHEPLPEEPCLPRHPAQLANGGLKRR
T1 sequence (P21802 whole entry, looked up): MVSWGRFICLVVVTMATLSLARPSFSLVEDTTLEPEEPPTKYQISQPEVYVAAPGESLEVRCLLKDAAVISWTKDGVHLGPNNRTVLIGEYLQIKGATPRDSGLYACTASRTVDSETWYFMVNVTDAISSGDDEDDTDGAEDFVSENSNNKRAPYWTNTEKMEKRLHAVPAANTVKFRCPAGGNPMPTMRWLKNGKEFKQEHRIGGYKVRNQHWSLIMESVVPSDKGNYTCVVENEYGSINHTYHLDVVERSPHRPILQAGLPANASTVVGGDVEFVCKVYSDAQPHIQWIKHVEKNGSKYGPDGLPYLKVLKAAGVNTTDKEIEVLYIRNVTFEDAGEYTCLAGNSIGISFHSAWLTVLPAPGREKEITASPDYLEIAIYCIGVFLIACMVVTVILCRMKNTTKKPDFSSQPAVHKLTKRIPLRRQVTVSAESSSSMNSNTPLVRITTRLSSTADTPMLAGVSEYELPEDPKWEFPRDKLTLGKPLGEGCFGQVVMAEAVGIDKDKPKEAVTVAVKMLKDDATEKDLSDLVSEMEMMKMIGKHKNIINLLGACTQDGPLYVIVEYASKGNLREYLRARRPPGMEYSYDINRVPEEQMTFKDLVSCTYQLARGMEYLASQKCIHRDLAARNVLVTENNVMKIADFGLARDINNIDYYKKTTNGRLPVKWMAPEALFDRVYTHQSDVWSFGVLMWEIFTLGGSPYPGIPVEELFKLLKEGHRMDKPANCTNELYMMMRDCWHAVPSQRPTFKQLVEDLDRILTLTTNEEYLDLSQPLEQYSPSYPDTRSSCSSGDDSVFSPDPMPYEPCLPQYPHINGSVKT
T1 sequence (P22455 whole entry, looked up): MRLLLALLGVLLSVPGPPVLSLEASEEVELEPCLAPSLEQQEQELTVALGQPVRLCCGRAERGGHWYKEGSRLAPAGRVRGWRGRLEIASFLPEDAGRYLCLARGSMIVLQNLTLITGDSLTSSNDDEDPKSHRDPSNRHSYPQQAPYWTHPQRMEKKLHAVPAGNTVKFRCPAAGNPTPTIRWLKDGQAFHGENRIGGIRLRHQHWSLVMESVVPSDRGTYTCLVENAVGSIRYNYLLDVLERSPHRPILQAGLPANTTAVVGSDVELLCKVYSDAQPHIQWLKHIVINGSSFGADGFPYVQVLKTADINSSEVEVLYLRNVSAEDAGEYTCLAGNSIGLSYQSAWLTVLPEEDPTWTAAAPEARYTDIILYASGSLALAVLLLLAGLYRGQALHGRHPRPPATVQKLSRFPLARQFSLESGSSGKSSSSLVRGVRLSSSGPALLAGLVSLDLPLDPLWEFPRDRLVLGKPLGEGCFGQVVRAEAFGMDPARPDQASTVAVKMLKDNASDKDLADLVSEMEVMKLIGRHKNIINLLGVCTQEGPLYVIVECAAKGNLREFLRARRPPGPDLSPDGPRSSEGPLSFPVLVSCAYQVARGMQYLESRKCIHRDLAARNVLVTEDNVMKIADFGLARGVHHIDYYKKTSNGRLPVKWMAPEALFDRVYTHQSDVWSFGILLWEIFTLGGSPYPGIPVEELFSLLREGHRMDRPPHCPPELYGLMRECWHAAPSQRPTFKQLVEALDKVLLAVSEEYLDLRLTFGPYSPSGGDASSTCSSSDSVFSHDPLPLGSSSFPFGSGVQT
T1 sequence (P22607 whole entry, looked up): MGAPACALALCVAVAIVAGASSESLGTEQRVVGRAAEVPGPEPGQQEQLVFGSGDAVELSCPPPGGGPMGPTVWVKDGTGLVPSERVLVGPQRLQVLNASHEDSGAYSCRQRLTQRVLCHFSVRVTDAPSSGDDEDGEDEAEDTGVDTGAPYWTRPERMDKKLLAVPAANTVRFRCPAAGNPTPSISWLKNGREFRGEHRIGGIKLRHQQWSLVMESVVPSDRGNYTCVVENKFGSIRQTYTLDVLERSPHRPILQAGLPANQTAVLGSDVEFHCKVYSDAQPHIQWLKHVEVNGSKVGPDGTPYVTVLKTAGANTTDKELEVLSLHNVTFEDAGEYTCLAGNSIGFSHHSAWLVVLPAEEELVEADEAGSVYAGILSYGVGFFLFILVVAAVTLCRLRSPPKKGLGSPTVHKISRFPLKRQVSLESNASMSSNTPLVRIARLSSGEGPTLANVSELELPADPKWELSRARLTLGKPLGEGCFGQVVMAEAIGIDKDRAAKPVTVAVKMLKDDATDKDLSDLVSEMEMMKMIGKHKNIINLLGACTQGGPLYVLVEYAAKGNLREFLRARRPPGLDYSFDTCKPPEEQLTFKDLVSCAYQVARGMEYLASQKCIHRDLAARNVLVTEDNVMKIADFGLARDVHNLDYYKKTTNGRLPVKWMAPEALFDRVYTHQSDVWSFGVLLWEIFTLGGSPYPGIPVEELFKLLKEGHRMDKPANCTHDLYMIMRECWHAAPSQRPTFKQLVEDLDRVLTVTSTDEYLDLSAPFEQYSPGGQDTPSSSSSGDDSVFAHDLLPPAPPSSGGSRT
Summary of the method: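 KATO III cells treated 6 h at the indicated concentrations with degrader or BGJ398; FGFR A-loop Tyr656/657 autophosphorylation monitored by immunoblot.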

SNU-16 = assay: Antitumor activity against human SNU-16 cells xenografted in BALB/c nude mouse assessed as reduction in PLCgamma phosphorylation in tumor at 20 mg/kg, po measured at 4 hrs; type: functional, organism-based
Summary of the method: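 Female BALB/c nude mice, 5 weeks old (20–22 g), s.c. right-flank SNU-16 implants, randomized by body weight into groups (n = 5) once tumours reached 50–100 mm3. Dosing 20 mg/kg/day intragastric in 0.5% CMC-Na for 15 d; vehicle controls. Tumour width and length measured every 2 days; tumours harvested 4 h after last dose and lysates immunoblotted for pFGFR, FGFR2, pPLCγ, pErk.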

[2] = target: T2, Protein cereblon/Fibroblast growth factor receptor 2 (Homo sapiens, UniProt P21802+Q96SW2); assay: PROTAC activity at CRBN/FGFR2 in human KATO III stomach cancer cell line assessed as FGFR2 degradation by measuring maximum efficacy at 0.5 to 10000 nM measured for 6 hrs by Western blotting analysis relative to control; type: cell-based; details: dose 0.5-10000 nM
T2 sequence (P21802 22-821 limits assumed): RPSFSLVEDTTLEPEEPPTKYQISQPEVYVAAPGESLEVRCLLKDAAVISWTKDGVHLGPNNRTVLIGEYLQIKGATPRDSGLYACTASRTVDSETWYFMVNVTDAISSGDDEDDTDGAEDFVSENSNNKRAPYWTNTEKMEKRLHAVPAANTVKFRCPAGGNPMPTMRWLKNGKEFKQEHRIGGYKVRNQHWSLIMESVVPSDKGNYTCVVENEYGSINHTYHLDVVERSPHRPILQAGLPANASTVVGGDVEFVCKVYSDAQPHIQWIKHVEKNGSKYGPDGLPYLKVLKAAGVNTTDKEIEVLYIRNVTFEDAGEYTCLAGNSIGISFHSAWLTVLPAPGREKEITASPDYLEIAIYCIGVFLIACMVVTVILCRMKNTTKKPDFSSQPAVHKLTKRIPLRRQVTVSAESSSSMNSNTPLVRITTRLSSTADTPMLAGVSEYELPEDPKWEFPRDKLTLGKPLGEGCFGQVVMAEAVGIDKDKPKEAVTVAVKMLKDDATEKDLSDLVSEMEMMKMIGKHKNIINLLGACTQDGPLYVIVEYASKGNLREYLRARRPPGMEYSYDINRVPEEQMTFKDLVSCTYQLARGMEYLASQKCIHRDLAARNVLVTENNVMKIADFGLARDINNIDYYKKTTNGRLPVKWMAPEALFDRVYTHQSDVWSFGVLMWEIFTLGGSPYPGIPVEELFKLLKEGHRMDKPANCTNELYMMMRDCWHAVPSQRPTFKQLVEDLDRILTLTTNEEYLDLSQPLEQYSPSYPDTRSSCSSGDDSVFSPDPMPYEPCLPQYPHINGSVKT
T2 sequence (Q96SW2 whole entry partner): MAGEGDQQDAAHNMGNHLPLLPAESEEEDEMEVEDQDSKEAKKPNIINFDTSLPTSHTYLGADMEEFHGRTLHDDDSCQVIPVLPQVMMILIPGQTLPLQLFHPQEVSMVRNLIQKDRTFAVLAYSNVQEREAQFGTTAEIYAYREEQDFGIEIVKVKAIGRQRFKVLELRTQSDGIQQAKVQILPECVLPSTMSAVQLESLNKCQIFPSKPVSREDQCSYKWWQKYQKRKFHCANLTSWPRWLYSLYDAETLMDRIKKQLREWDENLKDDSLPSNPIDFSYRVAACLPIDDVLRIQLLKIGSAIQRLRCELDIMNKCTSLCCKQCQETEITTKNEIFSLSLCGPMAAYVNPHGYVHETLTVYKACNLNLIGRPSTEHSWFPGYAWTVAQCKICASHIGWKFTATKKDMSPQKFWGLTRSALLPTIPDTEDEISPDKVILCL
Summary of the method: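 KATO III cells treated for 6 h at the stated concentrations, added from 10 mM DMSO stocks (final DMSO below 0.5%). Cells were washed with PBS and lysed in 2× loading buffer, then run on SDS-PAGE and blotted to PVDF. Anti-FGFR2 was applied overnight at 4 °C, with ECL detection. FGFR2 was expressed as FGFR2/β-actin, normalized to DMSO-treated cells, from three independent biological experiments.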

[3] = target: T2, Protein cereblon/Fibroblast growth factor receptor 2; assay: PROTAC activity at CRBN/FGFR2 in human KATO III stomach cancer cell line assessed as FGFR2 degradation by measuring FGFR2 expression level upto 100 nM measured after 3 hrs by Western blotting analysis; type: cell-based
Summary of the method: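 Time course in KATO III cells: FGFR2/β-actin by Western blot at successive treatment times, normalized to DMSO control.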

[4] = target: Fibroblast growth factor receptor 2 (Homo sapiens) (UniProt P21802); assay: Inhibition of partial length human FGFR2 at 1000 nM by KINOMEscan analysis relative to control
Sequence of Fibroblast growth factor receptor 2 (Homo sapiens) (P21802 22-821 limits assumed): as the sequence (P21802 22-821 limits assumed) above
Summary of the method: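 97-kinase scanEDGE panel screened at 1000 nM; results reported as % Ctrl, lower values meaning stronger inhibition.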

[5] = target: Tyrosine-protein kinase ABL1 (Homo sapiens) (UniProt P00519); assay: Inhibition of human ABL1 at 1000 nM by KINOMEscan analysis relative to control
[6] = target: T2, Protein cereblon/Fibroblast growth factor receptor 2; assay: PROTAC activity at CRBN/FGFR2 in human KATO III stomach cancer cell line membrane assessed as reduction in membrane bound FGFR2 at 100 nM measured for 6 hrs by flow cytometry analysis; type: cell membranes
Summary of the method: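 Approx. 2 × 10^6 KATO III cells were treated 6 h at 100 nM. They were washed in cold PBS and stained with anti-FGFR2 (1:100, 4 °C, 1 h), then with Alexa Fluor 488 secondary (1:500, 4 °C, 1 h). Surface FGFR2 was read by flow cytometry on at least 100,000 events, with 488 nm excitation and FITC detection at 519 nm.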

[7] = target: T1, Fibroblast growth factor receptor (Homo sapiens); assay: Induction of FGFR degradation in human KATO III stomach cancer cell line assessed as reduction in FRS2 phosphorylation at 50 nM measured for 6 hrs; type: cell-based
Summary of the method: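 KATO III cells incubated 6 h with 50 nM compound, then stimulated with FGF1 for 10 min; pFGFR, pPLCγ1 (Tyr783) and pFRS2α immunoblotted.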

NCI-H716 = assay: Antiproliferative activity against human NCI-H716 cells assessed as reduction in cell viability measured for 72 hrs by celltiter-glo reagent based assay; type: functional; details: NCI-H716, 72 h
Summary of the method: (§1)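 Cancer lines KATO III, SNU16, NCI-H716, NCI-H1975, MV-4-11 and HEK293T treated 72 h; antiproliferative IC50 given as mean ± s.d. from three independent biological experiments.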

NCI-H1975 = assay: Antiproliferative activity against human NCI-H1975 cells assessed as reduction in cell viability measured for 72 hrs by celltiter-glo reagent based assay; type: functional; details: NCI-H1975, 72 h; summary of the method: as §1
[8] = Half life in Sprague-Dawley rat at 3 mg/kg, iv measured at 0.083 to 24 hrs by LC-MS/MS analysis; type: ADME, organism-based; details: in vivo, time 0.083-24 hrs
Summary of the method: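 Male Sprague Dawley rats, single dose i.v. 3 mg/kg or p.o. 20 mg/kg in 10% Solutol, 85% (10% HP-β-CD in saline), 5% DMSO, pH adjusted to 9–10.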

[9] = Tmax in Sprague-Dawley rat at 3 mg/kg, iv measured at 0.083 to 24 hrs by LC-MS/MS analysis; type: ADME, organism-based; details: in vivo, time 0.083-24 hrs
Summary of the method: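 Male Sprague Dawley rats received a single dose of 3 mg/kg i.v. or 20 mg/kg p.o. Vehicle was 10% Solutol, 85% (10% HP-β-CD in saline) and 5% DMSO, adjusted to pH 9–10. Plasma was assayed by LC–MS/MS.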

[10] = Toxicity in ICR mouse assessed as change in heart weight at 20 mg/kg, po measured for 30 days; type: organism-based; details: in vivo, 720 h, time 30 day
Summary of the method: (§2)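 ICR mice (n = 6) were dosed orally at 20 mg/kg/day for 30 days, alongside vehicle-treated controls. Mortality and clinical signs were checked daily. At the end, body and organ weights were recorded. Heart, liver, spleen, lung and kidney were examined by hematoxylin and eosin staining.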

[11] = Hepatotoxicity in ICR mouse assessed as effect on ALT level at 20 mg/kg, po measured for 30 days; type: toxicity, organism-based; details: in vivo, 720 h, time 30 day
Summary of the method: (§3)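 ICR mice given 20 mg/kg/day orally for 30 days (n = 6), vehicle controls; mortality and clinical signs checked daily, then AST/ALT and creatinine, organ weights, haematology and H&E of heart, liver, spleen, lung, kidney.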

[12] = Nephrotoxicity in ICR mouse assessed as effect on creatinine level at 20 mg/kg, po measured for 30 days; type: toxicity, organism-based; details: in vivo, 720 h, time 30 day; summary of the method: as §3
[13] = Toxicity in ICR mouse assessed as morphological changes in spleen at 20 mg/kg, po measured for 30 days by hematoxyin-eosin staining based analysis; type: organism-based; details: in vivo, 720 h, time 30 day; summary of the method: as §2
[14] = Toxicity in BALB/c mouse xenografted with human SNU-16 cells assessed as tolerability at 20 mg/kg, po administered for 15 days and measured on day 2; type: organism-based; details: in vivo, 48 h, time 2 day
Summary of the method: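 Female BALB/c nude mice, 5 weeks old (20–22 g), carried subcutaneous SNU-16 xenografts in the right flank. Dosing began at mean tumor volume 50–100 mm3, after randomization by body weight, n = 5. Mice received 20 mg/kg/day by gavage in 0.5% CMC-Na, QD for 15 d, with vehicle controls. Body weight was measured every 2 days.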

[15] = Cmax in mouse at 20 mg/kg, po measured at 0.25 to 24 hrs by LC-MS/MS analysis; details: in vivo

## COc1cc(OC)c(Cl)c(NC(=O)N(C)c2cc(Nc3ccc(N4CCN(C(=O)C5CCN(c6ccc7c(c6)C(=O)N(C6CCC(=O)NC6=O)C7=O)CC5)CC4)cc3)ncn2)c1Cl (stereo not drawn)
[1]
  Activity: Active
SNU-16
  Activity: Active
[2]
  Emax: 80%
[3]
  Activity: Active
[4]
  inhibition: 87%
[5]
  inhibition: 47%
[6]
  Activity: Active
[7]
  Activity: Active
NCI-H716
  IC50: 3.2 nM
NCI-H1975
  IC50: > 10000 nM
[8]
  half-life: 58.2 min
[9]
  Tmax: 4.98 min
[10]
  Activity: Non-Toxic
[11]
  Activity: Non-Toxic
[12]
  Activity: Non-Toxic
[13]
  Activity: Non-Toxic
[14]
  Activity: Non-Toxic
[15]
  Cmax: 82.1 ng/mL
